Sampled rows, rich in hits. Any-hit rate of the full collection: about 2.9%.
TRPC4 potent = allosterically enhances the mouse TRPC4 cation channel | B-score at 10 µM | Q9QUQ5 | HEK293 TRPC4beta/mu-opioid, DAMGO EC20, Fluo-4 Ca2+ flux; hits give high values | hit rate 0.42% among 310,000;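 active = B-score of calcium response area above 5 SD of library B-scores, with initial fluorescence ratio within 5 SD of library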
TRPC4 agonist = activators of mouse TRPC4 channel. hit rate 0.49% among 310,000. B-score at 10 µM. Q9QUQ5. HEK293 TRPC4beta/mu-opioid, Fluo4 calcium fluorescence; hits give high values;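 active = B-score above 5 SD of library B-scores, and initial fluorescence ratio not above library mean plus 5 SD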;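 also: positive B-score marks a calcium rise read as TRPC4 activation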
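Assay system: HEK293 stable line with TRPC4beta plus mu-opioid receptor. Times: dye 45 min RT, read 110 s. Measured by: kinetic Fluo4 calcium fluorescence. Measure: B score of integrated ratio. Controls: assay buffer as low control, maximal DAMGO as high control.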
TRPC4 inh = blocks the mouse TRPC4 cation channel; HEK293 TRPC4beta/mu-opioid, DAMGO-evoked Fluo4 calcium flux; hits give low values; B-score at 10 µM; hit rate 0.39% among 300,000; AID 2247;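 active = B-score over 3 SD under the library average, no early fluorescence shift, positive overall ratio signal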
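System: stable TRPC4beta/mu-opioid receptor HEK293 cells; Dosing: single-point compound dosing; Measured by: Fluo4 Ca2+ flux fluorescence; Read-out basis: per-well B score of integrated baseline-normalized Fluo4 ratio.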
TRPC6 act = mouse TRPC6 channel activation; Q61143; HEK293-TRPC6 membrane potential dye fluorescence; hits give high values; B-score at 10 µM; hit rate 0.13% among 310,000;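 active = B-score of the integrated fluorescence ratio above library mean plus 3 SD, and starting fluorescence ratio within library mean plus 5 SD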;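 also: higher score means more depolarization so channel activation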
Kir21 block = blocks the mouse Kir2.1 inward-rectifier potassium channel. B-score at 10 µM. P35561. HEK293-Kir2.1, FluxOR thallium flux fluorescence; hits give low values. hit rate 0.85% among 310,000;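 active = fluorescence ratio B-score at or below minus 3 SD of library scores, with starting-brightness B-score within 2 SD, cut at about -4.2 in these data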;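 also: channel flux triggered by added potassium and thallium sulfate stimulus; B-score of peak minus minimum fluorescence over baseline after thallium stimulus; more negative B-score means stronger Kir2.1 block with less thallium influx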
Target sequence (P35561 whole entry, looked up): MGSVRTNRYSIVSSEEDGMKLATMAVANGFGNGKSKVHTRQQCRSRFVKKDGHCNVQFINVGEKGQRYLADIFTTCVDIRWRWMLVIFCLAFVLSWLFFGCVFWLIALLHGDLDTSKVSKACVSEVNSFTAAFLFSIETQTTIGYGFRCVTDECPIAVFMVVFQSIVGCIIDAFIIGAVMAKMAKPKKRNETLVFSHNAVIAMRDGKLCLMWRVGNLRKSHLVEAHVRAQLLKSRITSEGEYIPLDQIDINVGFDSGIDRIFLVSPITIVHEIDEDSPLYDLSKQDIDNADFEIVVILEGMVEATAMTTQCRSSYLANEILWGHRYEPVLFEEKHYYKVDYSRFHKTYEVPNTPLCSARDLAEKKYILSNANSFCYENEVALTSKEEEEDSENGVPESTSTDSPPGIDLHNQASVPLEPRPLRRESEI
TRPC6 inh = blocks the mouse TRPC6 cation channel; Q61143; HEK293-TRPC6, membrane potential dye, ACh-evoked depolarization; hits give low values; B-score at 10 µM; hit rate 1.1% among 310,000;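 active = B-score under library mean minus 3 SD, initial fluorescence not abnormally high, positive integrated signal ratio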;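 also: B-score derived from integrated fluorescence ratio over the kinetic read; more negative B-score means stronger inhibition of depolarization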
Numbers stand for hits; n = inactive; x = no result shown.

SMILES	TRPC4 potent	TRPC4 agonist	TRPC4 inh	TRPC6 act	Kir21 block	TRPC6 inh
O=C(Nc1ccc(F)cc1F)c1ccco1	n	70	n	n	n	n
CN(C)CCCC(C)(O)C(C)(C)c1ccccc1 (stereo not given)	n	n	n	n	n	n
Cc1oc(-c2ccccc2)nc1Cn1cccc1C1=NC(c2ccccc2)CO1 (stereo not given)	n	n	n	n	n	n
C/C=C/c1ccc(OCC(O)CNCCc2ccc(OC)cc2)c(OC)c1 (stereo not given)	n	n	n	n	-5.95	n
O=C(O)c1ccc2c(c1)C1C=CCC1C(c1cc3c(cc1Br)OCO3)N2 (stereo not given)	n	n	-7	n	n	n
CC(=O)N1CCCc2ccc(NS(=O)(=O)c3ccc(C)c(C)c3)cc21	n	n	n	n	n	n
COc1ccc(Cl)cc1C(=O)NCCN(C)C	28	n	n	n	n	n
COc1cc(NC(=S)NCCc2ccccc2)c(OC)cc1NC(=O)CC(C)C	n	n	-6	n	n	n
COc1ccc(C2CC(c3ccc4ccccc4c3OC(C)=O)=NN2C(C)=O)cc1 (stereo not given)	n	n	n	n	n	n
COc1ccc(-c2nc(CS(=O)CC(=O)NCc3ccc4c(c3)OCO4)c(C)o2)cc1OC (stereo not given)	n	n	n	n	n	n
O=C(c1ccc2c(c1)OCO2)C1CCCN(Cc2c(F)ccc(F)c2F)C1 (stereo not given)	n	n	n	n	n	n
Cc1cc(C)c(C)c(OCCOCCNCc2ccccc2)c1	n	n	n	n	-9.1	n
Cc1nnc(N(C)C(=O)c2ccc3c(c2)OCO3)s1	n	n	n	n	n	n
CCc1ccccc1NC(=O)C1CCN(S(C)(=O)=O)CC1	n	n	n	n	n	n
COc1cc(CN2CCCC(N3CCN(c4ccc(F)cc4)CC3)C2)ccc1F (stereo not given)	n	n	n	n	n	n
CC(C)CN(C(=O)C1CC1)c1c(N)n(Cc2ccccc2)c(=O)[nH]c1=O	31	n	n	n	n	n
CCOc1cc(/C=C2\C(=N)N3N=C(C)SC3=NC2=O)ccc1OCCOc1cccc(OC)c1	n	n	n	n	n	n
CN(Cc1ccccc1)C(=O)COC(=O)COc1ccc(C#N)cc1	n	n	n	n	n	n
COc1cccc(CN2CCN(c3nc4nonc4nc3NC3CC3)CC2)c1	n	n	n	n	n	n
Cc1sc2ncnc(NCC(c3ccccc3)N(C)C)c2c1C (stereo not given)	n	218	n	n	n	n
NS(=O)(=O)c1ccc(CNC(=O)c2ccc(NS(=O)(=O)c3ccc4[nH]c(=O)[nH]c4c3)cc2)cc1	n	n	n	n	n	n
CC1(C)CCC[C@]2(C)C(CS(=O)c3ccccc3)=C(C=O)CC[C@@H]12 (stereo not given in full)	n	n	n	n	n	n
COc1ccc(CNC(=O)CCC(=O)Nc2ccc(Cl)cc2)cc1	n	n	n	n	n	n
Cc1ccccc1CNC(=O)C(=O)NCCC1CCCCN1S(=O)(=O)c1cccs1 (stereo not given)	n	n	n	n	n	n
O=C(NC1CCCN(Cc2ccc(Cl)cc2)C1)C1CCC1 (stereo not given)	n	136	n	n	n	n
SMILES	TRPC4 potent	TRPC4 agonist	TRPC4 inh	TRPC6 act	Kir21 block	TRPC6 inh
COCCNC(=O)/C(C#N)=C/c1cc(C(C)C)c(OC)cc1C	17	n	n	n	n	n
O=C(N/N=C/c1cn(-c2cccs2)nc1-c1ccccc1)c1ccccc1Br	14	n	n	n	n	n
CC(Sc1nnc(Cn2c(=O)sc3ccccc32)n1C)c1ccccc1 (stereo not given)	n	n	n	n	-4.2	n
O=C(Nc1cccc(Cl)c1)c1cnn2cccnc12	34	n	x	n	n	n
CSCCC(NS(=O)(=O)c1ccc(C)cc1)C(=O)N1CCN(C(c2ccccc2)c2ccccc2)CC1 (stereo not given)	n	n	n	n	n	n
CC1CC(C)CN(CCCNC(=O)c2csc3c2CCCC3)C1 (stereo not given)	n	82	n	n	n	n
CCOC(=O)c1cnc(SCC(=O)N2CCOCC2)nc1N	n	n	n	n	n	n
CC(C)(CSc1ccccn1)NS(=O)(=O)c1ccc(Cl)cc1	10	n	n	n	-5.1	n
CC(C)Oc1ccc(S(=O)(=O)N2CCOCC2)cc1NC(=O)CN1C(=O)NC2(CCCC2)C1=O	n	n	n	n	n	n
CC(C)(C)[C@]1(O)CCN2C[C@H]3c4ccccc4CCc4cccc(c43)[C@@H]2C1	n	61	n	n	n	n
OC(COC(c1ccccc1)c1ccccc1)CN1CCN(c2cccc(Cl)c2)CC1 (stereo not given)	n	n	n	n	n	n
Cc1ccc(CS(=O)(=O)CCC(=O)NCCC2=CCCCC2)cc1	17	n	n	n	n	n
